Measured values taken from ChEMBL document CHEMBL3526151, “Reversible disulfide formation of the glutamate carboxypeptidase II inhibitor E2072 results in prolonged systemic exposures in vivo” (Drug Metab Dispos, 2012).

Legend:
[1] = AUC(0 to last) in Sprague-Dawley rat at 10 mg/kg, po administered via gavage measured under fed conditions by LC-MS/MS analysis; assay type: ADME, organism-based; design: time 0 - last, dose 10 mg/kg, route oral; settings: plasma
Method in brief: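 Nonfasted male Sprague-Dawley rats given a single 10 mg/kg oral dose in 50 mM HEPES buffered saline, pH 7.4. Plasma collected 0.25–24 h into heparin/NEM tubes and assayed by LC-MS/MS. Noncompartmental parameters derived, including Cl/F and Vd/F. Mean ± S.D., n = 6–9.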

[2] = Half life in Sprague-Dawley rat at 10 mg/kg, po administered via gavage measured under fed conditions by LC-MS/MS analysis; assay type: ADME, organism-based; design: dose 10 mg/kg, route oral; settings: in vivo
[3] = AUC(0 to infinity) in Sprague-Dawley rat at 10 mg/kg, iv by LC-MS/MS analysis; assay type: ADME, organism-based; design: time infinity, dose 10 mg/kg, route intravenous; settings: plasma
Method in brief: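 Male Sprague-Dawley rats dosed intravenously at 10 mg/kg (n = 6). Blood sampling extended to 7 days into heparin tubes containing NEM. Plasma assayed for parent and homodisulfide by LC-MS/MS, calibration range 1–5000 ng/ml. Noncompartmental analysis, t1/2 = 0.693/λz. Mean ± S.D.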

[4] = Oral bioavailability in cynomolgus monkey at 5 mg/kg by LC-MS/MS analysis; assay type: ADME, organism-based, Macaca fascicularis; settings: in vivo
Method in brief: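 Cynomolgus monkeys (n = 3) received a nominal 5 mg/kg dose in 50 mM HEPES, TCEP-treated to prevent disulfide formation. Dosing was either an IV bolus via cephalic or saphenous vein or oral. Arterial cannula blood was collected into NEM-containing heparinized tubes for up to 9 days and analyzed by LC-MS/MS. Noncompartmental analysis gave t1/2 = 0.693/λz and F% = dose-normalized mean AUCinf p.o./i.v. ×100.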

[5] = Cmax in Sprague-Dawley rat brain at 10 mg/kg, po administered as single dose measured per gm of tissue by LC-MS/MS analysis; assay type: ADME, organism-based; design: dose 10 mg/kg, route oral
Method in brief: (§1)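 Male Sprague-Dawley rats were dosed orally with 10 mg/kg/day, either once or daily for 5 days; n = 4 per group. Blood was taken by cardiac puncture and liver, kidney, brain and sciatic nerve were collected at 0–8 h post-dose. Tissues were homogenized in PBS containing NEM at equal volume per gram. NEM-derivatized analyte was extracted with methanol and quantified by LC-MS/MS (1–5000 ng/ml). Cmax is the observed value.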

[6] = Cmax in Sprague-Dawley rat plasma at 10 mg/kg/day, po administered for 5 days by LC-MS/MS analysis; assay type: ADME, organism-based; design: dose 10 mg/kg/day, route oral; method in brief: as §1
[7] = Primary phase half life in Sprague-Dawley rat at 10 mg/kg, iv by LC-MS/MS analysis; assay type: ADME, organism-based; design: dose 10 mg/kg, route intravenous; settings: in vivo, read-out: alphat1/2 (converted)
[8] = Phase 2 metabolic stability in human liver microsomes assessed as compound remaining at 10 uM measured for 1 hr by LC-MS/MS analysis; assay type: ADME; settings: read-out: Stability
Method in brief: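 For glucuronidation, compound was preincubated at 37°C in 50 mM Tris-HCl, pH 7.5, with 0.5 mg/ml liver microsomes, 8 mM MgCl2 and 25 µg/ml alamethicin. Reactions were started in duplicate with 2 mM UDPGA (final). Samples were taken up to 1 h, quenched with acetonitrile containing internal standard, and compound disappearance was measured by LC-MS/MS.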

[9] = Phase 1 metabolic stability in mouse liver microsomes assessed as compound remaining at 10 uM measured for 1 hr by LC-MS/MS analysis in absence of cofactors; assay type: ADME; settings: read-out: Stability
Method in brief: (§2)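 Cofactor-free controls were run for each microsomal incubation: 0.5 mg/ml liver microsomes with 10 µM compound, omitting cofactors, so that cofactor-independent degradation could be measured. Samples were taken up to 1 h, quenched with acetonitrile containing internal standard, and the percent remaining was determined by LC-MS/MS.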

[10] = Phase 1 metabolic stability in dog liver microsomes assessed as compound remaining at 10 uM measured for 1 hr by LC-MS/MS analysis in absence of cofactors; assay type: ADME, Canis lupus familiaris; settings: read-out: Stability; method in brief: as §2
[11] = Phase 2 metabolic stability in mouse liver microsomes assessed as compound remaining at 10 uM measured for 1 hr by LC-MS/MS analysis in absence of cofactors; assay type: ADME; settings: read-out: Stability
Method in brief: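 Glucuronidation in liver microsomes of the named species, 0.5 mg/ml protein, compound at 10 μM final, in 50 mM Tris-HCl pH 7.5 with 8 mM MgCl2 and 25 μg/ml alamethicin. Preincubated at 37°C, then started with 2 mM UDPGA (final); cofactor-free controls run alongside. Duplicate reactions, sampled up to 1 h, quenched with cold acetonitrile plus internal standard; disappearance followed by LC-MS/MS.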

[12] = Metabolic stability in Sprague-Dawley rat plasma assessed as compound remaining at 10 uM after 1 hr by LC-MS/MS analysis; assay type: ADME, cell-free; settings: read-out: Stability
Method in brief: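 Compound at 5 and 10 µM was incubated at 37°C in Sprague-Dawley rat or cynomolgus monkey plasma. Aliquots taken at 0, 30 and 60 min were quenched with acetonitrile and analyzed by LC-MS/MS. Percent remaining = analyte/internal-standard area ratio at time t divided by that at time 0.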

[13] = Cmax in Sprague-Dawley rat brain at 10 mg/kg/day, po administered for 5 days measured per gm of tissue by LC-MS/MS analysis; assay type: ADME, organism-based; design: dose 10 mg/kg/day, route oral; method in brief: as §1
[14] = AUC(0 to infinity) in Sprague-Dawley rat at 30 mg/kg, po administered via gavage measured under fasted conditions by LC-MS/MS analysis; assay type: ADME, organism-based; design: time infinity, dose 30 mg/kg, route oral; settings: plasma
Method in brief: (§3)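 Fasted male Sprague-Dawley rats (280–330 g) received 0.1, 1, 10 or 30 mg/kg by oral gavage in 50 mM HEPES buffered saline, pH 7.4. Blood drawn at 0.25–24 h into heparin/NEM tubes; plasma analyzed by LC-MS/MS. Cmax taken as observed. AUC by linear trapezoidal rule with extrapolation by λz. Cl/F and Vd/F reported. Mean ± S.D., n = 4–9.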

[15] = test system: Rattus norvegicus; experiment: Apparent oral clearance in Sprague-Dawley rat at 0.1 mg/kg, po administered via gavage measured under fasted conditions by LC-MS/MS analysis; assay type: ADME, organism-based; design: dose 0.1 mg/kg, route oral; settings: in vivo; method in brief: as §3
[16] = AUC(0 to last) in Sprague-Dawley rat at 10 mg/kg, po administered via gavage measured under fasted conditions by LC-MS/MS analysis; assay type: ADME, organism-based; design: time 0 - last, dose 10 mg/kg, route oral; settings: plasma; method in brief: as §3
[17] = AUC(0 to last) in Sprague-Dawley rat at 30 mg/kg, iv administered as bolus injection measured under fasted conditions by LC-MS/MS analysis; assay type: ADME, organism-based; design: time 0 - last, dose 30 mg/kg, route intravenous; settings: plasma
Method in brief: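 Male Sprague-Dawley rats (280–330 g), jugular vein cannulated, fasted overnight until 4 h post-dose. Single tail-vein bolus of 0.1, 1, 10 or 30 mg/kg in 50 mM HEPES buffered saline, pH 7.4. Blood drawn 0–24 h into heparin tubes containing NEM. Plasma quantified by LC-MS/MS after NEM derivatization. Noncompartmental analysis: AUClast by linear trapezoidal rule, Cl = dose/AUC0-∞. Mean ± S.D., n = 4–9.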

[18] = Half life in Sprague-Dawley rat at 0.1 mg/kg, iv administered as bolus injection measured under fasted conditions by LC-MS/MS analysis; assay type: ADME, organism-based; design: dose 0.1 mg/kg, route intravenous; settings: in vivo
[19] = Half life in Sprague-Dawley rat at 1 mg/kg, po administered via gavage measured under fasted conditions by LC-MS/MS analysis; assay type: ADME, organism-based; design: dose 1 mg/kg, route oral; settings: in vivo
[20] = Half life in Sprague-Dawley rat at 30 mg/kg, iv administered as bolus injection measured under fasted conditions by LC-MS/MS analysis; assay type: ADME, organism-based; design: dose 30 mg/kg, route intravenous; settings: in vivo
[21] = species: Rattus norvegicus; experiment: Drug recovery in Sprague-Dawley rat plasma stability experiment; settings: in vitro

AUC(0-t) [1]: 32200 ng·h/mL | half-life [2]: 165 min | AUC(0-inf) [3]: 87000 ng·h/mL | bioavailability [4]: 39.1% | Cmax [5]: 25 ng/g | Cmax [6]: 6080 ng/mL | half-life [7]: 52.2 min | remaining at 1 h, 10 µM [8]: > 90% | remaining at 1 h, 10 µM [9]: > 90% | remaining at 1 h, 10 µM [10]: > 90% | remaining at 1 h, 10 µM [11]: > 90% | remaining at 1 h, 10 µM [12]: 64.5% | Cmax [13]: 32.4 ng/g | AUC(0-inf) [14]: 76600 ng·h/mL | CL/F [15]: 0.51 L/h/kg | AUC(0-t) [16]: 33400 ng·h/mL | AUC(0-t) [17]: 202 µg·h/mL | half-life [18]: 138 min | half-life [19]: 223 min | half-life [20]: 244 min | Drug recovery [21]: 60%
Structure (SMILES): O=C(O)c1cccc(-c2cccc(CCS)c2C(=O)O)c1
